Results reported in ChEMBL document CHEMBL4308845, “Allosteric Activation of Striatal-Enriched Protein Tyrosine Phosphatase (STEP, PTPN5) by a Fragment-like Molecule” (J Med Chem, 2019).

How the values were obtained:
Homo sapiens [1] = species: Homo sapiens; assay: Activation of human STEP46 (197 to 565 residues) expressed in Escherichia coli BL21(DE3) at 100 uM using biotin-pFyn peptide substrate after 60 mins by AlphaLISA assay relative to control
Procedure, shortened: (§1)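 STEP46 (50 nM final) with biotinylated pFyn peptide (20 nM final) and compound in 1% DMSO, 60 min at room temperature in the dark. Detection by anti non-phospho Src/Tyr416 antibody in stop buffer containing 10 μM orthovanadate, plus protein A acceptor and streptavidin donor beads, 15 min each. % CTL computed against enzyme (100%) and no-enzyme (0%) controls.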

Homo sapiens [2] = species: Homo sapiens; assay: Activation of human STEP46 (197 to 565 residues) expressed in Escherichia coli BL21(DE3) using pFyn peptide substrate after 60 mins by RapidFire MS/MS assay relative to control
Procedure, shortened: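 Unlabeled Fyn peptide with STEP46 (50 nM final) and compound (500 μM final) in 50 mM HEPES, 0.02% Brij35, 1 mM DTT; 1 h at room temperature. Stopped with sodium orthovanadate (12 μM final), internal standard peptide added, dephosphorylation quantified by RapidFire MS/MS using MRM in positive mode.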

Homo sapiens [3] = species: Homo sapiens; assay: Activation of human STEP46 (197 to 565 residues) expressed in Escherichia coli BL21(DE3) at 1000 uM preincubated for 10 mins followed by DiFMUP substrate addition and measured at 1 min time interval for 30 mins by fluorescence assay relative to control
Procedure, shortened: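 STEP46 preincubated 10 min at room temperature with compound; reaction started with DiFMUP. Final: 100 nM STEP46, 1 μM DiFMUP, 50 mM HEPES, 0.02% Brij 35, 1 mM DTT, 5% DMSO. Fluorescence (ex 340/em 460 nm) every 1 min for 30 min at 37 °C; no-enzyme background subtracted. Linear slope expressed relative to enzyme without compound (100%).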

Homo sapiens [4] = species: Homo sapiens; assay: Activation of human STEP46 (197 to 565 residues) expressed in Escherichia coli BL21(DE3) at 500 uM using biotin-pFyn peptide substrate after 60 mins by AlphaLISA assay relative to control; procedure, shortened: as §1

## N=C(N)Nc1cc(C2CCNCC2)cc(C(F)(F)F)c1
Homo sapiens [1]
  Activity: 33%
Homo sapiens [2]
  Activity: 28%
Homo sapiens [3]
  Activity: 48%
Homo sapiens [4]
  Activity: 56%
